Measured values taken from ChEMBL document CHEMBL3098025, “Optimization of potency and pharmacokinetics of tricyclic indole derived inhibitors of HCV NS5B polymerase. Identification of ester prodrugs with improved oral pharmacokinetics” (Bioorg Med Chem, 2014).

What was measured:
Rattus norvegicus [1] = assay: Prodrug conversion in Sprague-Dawley rat assessed as AUC (0 to 6 hrs) of 6-((6-Chloro-1H-benzo[d]imidazol-5-yl)methyl)-4-fluoro-8-(2-oxo-1,2-dihydropyridin-3-yl)-6H-furo[2,3-e]indole-7-carboxylic acid level at 10 mg/kg, po; format: ADME, organism-based; parameters: time < 6 hr, dose 10 mg/kg, route oral; conditions: in vivo
Summary of the method: (§1)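 Sprague Dawley rats received esters orally at 10 mg/kg in 0.4% methylcellulose, given as trifluoroacetate salts. Plasma levels of both the intact ester prodrug and the acid metabolite were measured. AUC was integrated over 0–6 h after dosing.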

Rattus norvegicus [2] = assay: Prodrug conversion in Sprague-Dawley rat assessed as AUC (0 to 6 hrs) of parent compound level at 10 mg/kg, po; format: ADME, organism-based; parameters: time < 6 hr, dose 10 mg/kg, route oral; conditions: in vivo; summary of the method: as §1
[3] = AUC (0 to 6 hrs) in Sprague-Dawley rat at 10 mg/kg, po; format: ADME, organism-based; parameters: time < 6 hr, dose 10 mg/kg, route oral; conditions: plasma; summary of the method: as §1
Hepatitis C virus = assay: Antiviral activity against HCV1b assessed as inhibition of viral replication; format: functional, organism-based, Hepacivirus hominis; conditions: genotype 1b
Summary of the method: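 In the cell-based HCV replicon assay, viral RNA levels were measured. EC50 is the concentration giving a 50% reduction in replicon RNA.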

[4] = Inhibition of HCV1b NS5B polymerase; parameters: species or system Hepatitis C virus subtype 1b
Cynomolgus monkey [5] = assay: Prodrug conversion in cynomolgus monkey assessed as AUC (0 to 24 hrs) of 6-((3-Amino-6-fluoro-1H-indazol-5-yl)methyl)-4-fluoro-8-(2-oxo-1,2-dihydropyridin-3-yl)-6H-furo[2,3-e]indole-7-carboxylic acid level at 3 mg/kg, po; format: ADME, organism-based, Macaca fascicularis; parameters: time < 24 hr, dose 3 mg/kg, route oral; conditions: in vivo
Rattus norvegicus [6] = assay: Prodrug conversion in Sprague-Dawley rat assessed as AUC (0 to 24 hrs) of 6-((3-Amino-6-fluoro-1H-indazol-5-yl)methyl)-4-fluoro-8-(2-oxo-1,2-dihydropyridin-3-yl)-6H-furo[2,3-e]indole-7-carboxylic acid level at 10 mg/kg, po; format: ADME, organism-based; parameters: time < 24 hr, dose 10 mg/kg, route oral; conditions: in vivo
Summary of the method: (§2)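 Dimethylaminoethyl ester prodrugs were dosed orally to rats at 10 mg/kg in 0.4% methylcellulose.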

Liver microsome [7] = assay: Drug metabolism in human liver microsomes assessed as formation of 2-((R)-2-((S)-4-amino-4-carboxybutanamido)-3-(carboxymethylamino)-3-oxopropylthio)-6-(2,5-difluorobenzyl)-3-hydroxy-8-(2-oxo-1,2-dihydropyridin-3-yl)-3,6-dihydro-2H-furo[2,3-e]indole-7-carboxylic acid in presence of glutathione; format: ADME
Liver microsome [8] = assay: Drug metabolism in human liver microsomes assessed as formation of 6-(2,5-difluorobenzyl)-3-hydroxy-2-(methoxyamino)-8-(2-oxo-1,2-dihydropyridin-3-yl)-3,6-dihydro-2H-furo[2,3-e]indole-7-carboxylic acid in presence of NH2OCH3; format: ADME
Liver microsome [9] = assay: Drug metabolism in human liver microsomes assessed as formation of 3-(2,5-Difluoro-benzyl)-1-(2-oxo-1,2-dihydro-pyridin-3-yl)-5b,6a-dihydro-3H-6,7-dioxa-3-aza-cyclopropa[b]-as-indacene-2-carboxylic acid; format: ADME
Liver microsome [10] = assay: Drug metabolism in human liver microsomes assessed as formation of 6-(2,5-difluorobenzyl)-2,3-dihydroxy-8-(2-oxo-1,2-dihydropyridin-3-yl)-3,6-dihydro-2H-furo[2,3-e]indole-7-carboxylic acid in presence of water; format: ADME
Liver microsome [11] = assay: Drug metabolism in human liver microsomes assessed as formation of 8-(1H-pyrrol-2-yl)-6H-furo[2,3-e]indole-7-carboxylic acid; format: ADME
Cynomolgus monkey [12] = assay: Prodrug conversion in cynomolgus monkey assessed as AUC (0 to 24 hrs) of 6-((6-Chloro-1H-benzo[d]imidazol-5-yl)methyl)-4-fluoro-8-(2-oxo-1,2-dihydropyridin-3-yl)-6H-furo[2,3-e]indole-7-carboxylic acid level at 3 mg/kg, po; format: ADME, organism-based, Macaca fascicularis; parameters: time < 24 hr, dose 3 mg/kg, route oral; conditions: in vivo
Rattus norvegicus [13] = assay: Prodrug conversion in Sprague-Dawley rat assessed as AUC (0 to 24 hrs) of 6-((6-Chloro-1H-benzo[d]imidazol-5-yl)methyl)-4-fluoro-8-(2-oxo-1,2-dihydropyridin-3-yl)-6H-furo[2,3-e]indole-7-carboxylic acid level at 10 mg/kg, po; format: ADME, organism-based; parameters: time < 24 hr, dose 10 mg/kg, route oral; conditions: in vivo; summary of the method: as §2
Cynomolgus monkey [14] = assay: Prodrug conversion in cynomolgus monkey assessed as AUC (0 to 24 hrs) of 4-Fluoro-6-((6-methyl-1H-indazol-5-yl)methyl)-8-(2-oxo-1,2-dihydropyridin-3-yl)-6H-furo[2,3-e]indole-7-carboxylic acid level at 3 mg/kg, po; format: ADME, organism-based, Macaca fascicularis; parameters: time < 24 hr, dose 3 mg/kg, route oral; conditions: in vivo
Rattus norvegicus [15] = assay: Prodrug conversion in Sprague-Dawley rat assessed as AUC (0 to 24 hrs) of 4-Fluoro-6-((6-methyl-1H-indazol-5-yl)methyl)-8-(2-oxo-1,2-dihydropyridin-3-yl)-6H-furo[2,3-e]indole-7-carboxylic acid level at 10 mg/kg, po; format: ADME, organism-based; parameters: time < 24 hr, dose 10 mg/kg, route oral; conditions: in vivo; summary of the method: as §2
Cynomolgus monkey [16] = assay: Prodrug conversion in cynomolgus monkey assessed as AUC (0 to 24 hrs) of 6-((2-Aminoquinolin-4-yl)methyl)-4-fluoro-8-(2-oxo-1,2-dihydropyridin-3-yl)-6H-furo[2,3-e]indole-7-carboxylic acid level at 3 mg/kg, po; format: ADME, organism-based, Macaca fascicularis; parameters: time < 24 hr, dose 3 mg/kg, route oral; conditions: in vivo
Rattus norvegicus [17] = assay: Prodrug conversion in Sprague-Dawley rat assessed as AUC (0 to 24 hrs) of 6-((2-Aminoquinolin-4-yl)methyl)-4-fluoro-8-(2-oxo-1,2-dihydropyridin-3-yl)-6H-furo[2,3-e]indole-7-carboxylic acid level at 10 mg/kg, po; format: ADME, organism-based; parameters: time < 24 hr, dose 10 mg/kg, route oral; conditions: in vivo; summary of the method: as §2

Row | Compound | AUC(0-t) at 6 h [3] | EC50 (Hepatitis C virus) | IC50 [4] | other results
1 | COCCOC(=O)c1c(-c2ccc[nH]c2=O)c2c3occc3c(F)cc2n1Cc1cc2[nH]cnc2cc1Cl | – | – | – | AUC (Rattus norvegicus [1]): 1.1 µM·h; AUC (Rattus norvegicus [2]): 0.2 µM·h
2 | O=C(O)c1c(-c2ccc[nH]c2=O)c2c3occc3c(F)cc2n1Cc1cc2cn[nH]c2cc1Cl | 5.1 µM·h | 5 nM | 3 nM | –
3 | CN(C)CCOC(=O)c1c(-c2ccc[nH]c2=O)c2c3occc3c(F)cc2n1Cc1cc2c(N)n[nH]c2cc1F.O=C(O)C(F)(F)F | – | 4 nM | – | AUC (Cynomolgus monkey [5]): 4.2 µM·h; AUC (Rattus norvegicus [6]): 118 µM·h
4 | O=C(O)c1c(-c2ccc[nH]c2=O)c2c3occc3ccc2n1Cc1cc(F)ccc1F | – | 160 nM | 31 nM | Drug metabolism (Liver microsome [7]): Active; Drug metabolism (Liver microsome [8]): Active; Drug metabolism (Liver microsome [9]): Active; Drug metabolism (Liver microsome [10]): Active; Drug metabolism (Liver microsome [11]): Active
5 | Nc1n[nH]c2cc(F)c(Cn3c(C(=O)O)c(-c4ccc[nH]c4=O)c4c5occc5c(F)cc43)cc12 | 2.1 µM·h | 3 nM | 4 nM | –
6 | CN(C)CCCOC(=O)c1c(-c2ccc[nH]c2=O)c2c3occc3c(F)cc2n1Cc1cc2[nH]cnc2cc1Cl.O=C(O)C(F)(F)F | – | – | – | AUC (Rattus norvegicus [1]): 0.7 µM·h; AUC (Rattus norvegicus [2]): 9.1 µM·h
7 | Cc1cc2[nH]ncc2cc1Cn1c(C(=O)OCCN(C)C)c(-c2ccc[nH]c2=O)c2c3occc3c(F)cc21.O=C(O)C(F)(F)F | – | 2 nM | – | AUC (Cynomolgus monkey [14]): 10.7 µM·h; AUC (Rattus norvegicus [15]): 79 µM·h
8 | Nc1n[nH]c2cc(Cn3c(C(=O)O)c(-c4ccc[nH]c4=O)c4c5occc5c(F)cc43)c(F)cc12 | 3.6 µM·h | 12 nM | 5 nM | –
9 | CN(C)CCOC(=O)c1c(-c2ccc[nH]c2=O)c2c3occc3c(F)cc2n1Cc1cc(N)nc2ccccc12.O=C(O)C(F)(F)F | – | 7 nM | – | AUC (Cynomolgus monkey [16]): 17 µM·h; AUC (Rattus norvegicus [17]): 651 µM·h
10 | O=C(O)C(F)(F)F.O=C(OCCN1CCOCC1)c1c(-c2ccc[nH]c2=O)c2c3occc3c(F)cc2n1Cc1cc2[nH]cnc2cc1Cl | – | – | – | AUC (Rattus norvegicus [1]): 5.5 µM·h; AUC (Rattus norvegicus [2]): 0.2 µM·h
11 | O=C(O)c1c(-c2ccc[nH]c2=O)c2c3occc3c(F)cc2n1Cc1ccc2nc[nH]c2c1 | 9.3 µM·h | 30 nM | 5 nM | –
12 | O=C(O)c1c(-c2ccc[nH]c2=O)c2c3occc3c(F)cc2n1Cc1cc2c(=O)cc[nH]c2cc1F | – | 7 nM | 3 nM | –

Further lines, with some results ahead:

Row | AUC(0-t) at 6 h [3] | EC50 (Hepatitis C virus) | IC50 [4] | Compound | other results
13 | 7.7 µM·h | 7 nM | 3 nM | O=C(O)c1c(-c2ccc[nH]c2=O)c2c3occc3c(F)cc2n1Cc1cc2[nH]cnc2cc1F | –
14 | – | 13 nM | – | CN(C)CCOC(=O)c1c(-c2ccc[nH]c2=O)c2c3occc3c(F)cc2n1Cc1cc2[nH]cnc2cc1Cl.O=C(O)C(F)(F)F | AUC (Cynomolgus monkey [12]): 14 µM·h; AUC (Rattus norvegicus [13]): 208 µM·h; AUC (Rattus norvegicus [1]): 32.5 µM·h; AUC (Rattus norvegicus [2]): 0.5 µM·h
